Measurements: ChEMBL document CHEMBL1156186, “Anti-AIDS agents 81. Design, synthesis, and structure-activity relationship study of betulinic acid and moronic acid derivatives as potent HIV maturation inhibitors” (J Med Chem, 2010)
The source made the active and inactive calls. The calls are words filed in the database; no cut-off is given here.

How the values were obtained:
[1] = tested on: Human immunodeficiency virus 1; test: Antiviral activity against HIV1 3B infected in human MT2 cells assessed as inhibition of viral replication at 0.8 to 100 ug/mL treated 1 day after infection measured on after 4 days postinfection by p24 antigen ELISA; type: functional, organism-based
How it was run: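 MT-2 cells at 3×10⁵ cells/mL were infected with HIV-1 IIIB (125 TCID₅₀) in the presence of serially diluted sample, and fresh medium was added on day 1 post-infection. Supernatants were harvested on day 4 for p24 antigen ELISA. EC₅₀ is the concentration giving 50% suppression of replication. Values are the average of at least two separate experiments.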

[2] = tested on: MT2; test: Cytotoxicity against human MT2 cells by XTT assay; type: cell-based
How it was run: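 Toxicity was read by XTT on mock-infected MT-2 cells (3×10⁵ cells/mL), run as a duplicate set of the infection plates without virus, with medium added on day 1 and the assay ended on day 4. IC₅₀ is the concentration toxic to 50% of cells. Values are the average of at least two experiments.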

[3] = tested on: Human immunodeficiency virus 1; test: Antiviral activity against HIV1 3B infected in human MT2 cells assessed as inhibition of viral replication treated 1 day after infection measured on after 4 days postinfection by p24 antigen ELISA; type: functional, organism-based; conditions: Human immunodeficiency virus 1, 3B
[4] = Therapeutic index, IC50 for human MT2 cells to EC50 for HIV1 3B; type: cell-based; conditions: read-out: Ratio IC50/EC50
How it was run: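 TI is calculated as IC₅₀ (XTT, mock-infected MT-2) divided by EC₅₀ (p24 ELISA, HIV-1 IIIB-infected MT-2), both taken on day 4 post-infection from parallel plates. Values are the average of at least two experiments.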

[5] = tested on: Human immunodeficiency virus 1; test: Antiviral activity against HIV1 NL4-3 infected in human MT4 cells assessed as inhibition of viral replication treated 1 day after infection measured on after 4 days postinfection by p24 antigen ELISA; type: functional, organism-based
How it was run: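 MT-4 cells were infected with HIV-1 NL4-3 variants at an MOI of 0.01 in 96-well format with test sample. Culture supernatants were collected on day 4 post-infection for p24 antigen capture ELISA.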

[6] = tested on: Human immunodeficiency virus 1; test: Antiviral activity against wild type HIV1 NL4-3 infected in human HeLa cells assessed as inhibition of virion-associated p25 to p24 conversion at 1 ug/mL after 2 days by Western blotting; type: functional, organism-based
How it was run: (§1)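 HeLa cells were transfected with pNL4-3 proviral DNA and cultured with or without compound. Two days post-transfection, cells were metabolically labelled for 2 h with ³⁵S-Met/Cys. Cell lysates were prepared and virions were pelleted by ultracentrifugation. Both fractions were immunoprecipitated with HIV-Ig, and the p25 and p24 bands were examined by Western blotting.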

[7] = tested on: Human immunodeficiency virus 1; test: Antiviral activity against wild type HIV1 NL4-3 infected in human HeLa cells assessed as inhibition of cell line-associated p25 to p24 conversion at 1 ug/mL after 2 days by Western blotting; type: functional, organism-based; how it was run: as §1
[8] = tested on: Human immunodeficiency virus 1; test: Antiviral activity against HIV1 expressing CA-SP1 A1V mutant infected in human HeLa cells assessed as inhibition of virion-associated p25 to p24 conversion at 1 ug/mL after 2 days by Western blotting; type: functional, organism-based
How it was run: (§2)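 HeLa cells transfected with pNL4-3 bearing the A1V or L231M mutation and cultured with or without test compound. Two days post-transfection, cells labeled 2 h with ³⁵S-Met/Cys. Cell lysates prepared; virions pelleted by ultracentrifugation. Cell and viral lysates immunoprecipitated with HIV-Ig, then Western blotted for p25 and p24.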

[9] = tested on: Human immunodeficiency virus 1; test: Antiviral activity against HIV1 expressing CA-SP1 A1V mutant infected in human HeLa cells assessed as inhibition of cell line-associated p25 to p24 conversion at 1 ug/mL after 2 days by Western blotting; type: functional, organism-based; how it was run: as §2
[10] = tested on: Human immunodeficiency virus 1; test: Antiviral activity against HIV1 expressing […] L231M mutant infected in human HeLa cells assessed as inhibition of virion-associated p25 to p24 conversion at 1 ug/mL after 2 days by Western blotting; type: functional, organism-based; how it was run: as §2
[11] = tested on: Human immunodeficiency virus 1; test: Antiviral activity against HIV1 expressing […] L231M mutant infected in human HeLa cells assessed as inhibition of cell line-associated p25 to p24 conversion at 1 ug/mL after 2 days by Western blotting; type: functional, organism-based; how it was run: as §2

SMILES | inhibition [1] | IC50 [2] | EC50 [3] | selectivity ratio [4] | further results
CC(C)CC(=O)O[C@H]1CC[C@]2(C)[C@H]3CC[C@@H]4C5=CC(C)(C)CC[C@]5(C(=O)O)CC[C@@]4(C)[C@]3(C)CC[C@H]2C1(C)C | inactive | > 10 µM |  |  | 
CCCCC(=O)O[C@H]1CC[C@]2(C)[C@H]3CC[C@@H]4C5=CC(C)(C)CC[C@]5(C(=O)O)CC[C@@]4(C)[C@]3(C)CC[C@H]2C1(C)C | inactive | > 10 µM |  |  | 
CCC(=O)O[C@H]1CC[C@]2(C)[C@H]3CC[C@@H]4C5=CC(C)(C)CC[C@]5(C(=O)O)CC[C@@]4(C)[C@]3(C)CC[C@H]2C1(C)C | inactive | > 10 µM |  |  | 
CC1(C)C=C2[C@H]3CC[C@@H]4[C@@]5(C)CC[C@H](OC(=O)C(C)(C)C)C(C)(C)[C@@H]5CC[C@@]4(C)[C@]3(C)CC[C@@]2(C(=O)O)CC1 | inactive | > 10 µM |  |  | 
C=C(C)[C@@H]1CC[C@]2(C(=O)O)CC[C@]3(C)[C@H](CC[C@@H]4[C@@]5(C)CC[C@H](OC(=O)/C=C(/C)C(=O)O)C(C)(C)[C@@H]5CC[C@]43C)[C@@H]12 |  | 42.5 µM | 0.18 µM | 236 | 
CC1(C)C=C2[C@H]3CC[C@@H]4[C@@]5(C)CC[C@H](OC(=O)C6CCC6)C(C)(C)[C@@H]5CC[C@@]4(C)[C@]3(C)CC[C@@]2(C(=O)O)CC1 | inactive | > 10 µM |  |  | 
C=C(C)[C@@H]1CC[C@]2(C(=O)O)CC[C@]3(C)[C@H](CC[C@@H]4[C@@]5(C)CC[C@H](OC(=O)CC(C)(CC)C(=O)O)C(C)(C)[C@@H]5CC[C@]43C)[C@@H]12 (some centres not stated) |  | 36.4 µM | 0.0006 µM | 60700 | 
C=C(C)[C@@H]1CC[C@]2(C(=O)O)CC[C@]3(C)[C@H](CC[C@@H]4[C@@]5(C)CC[C@H](OC(=O)[C@@H]6CCC[C@H]6C(=O)O)C(C)(C)[C@@H]5CC[C@]43C)[C@@H]12 |  | 41.9 µM | 2.2 µM | 19 | 
C=C(C)[C@@H]1CC[C@]2(C(=O)O)CC[C@]3(C)[C@H](CC[C@@H]4[C@@]5(C)CC[C@H](OC(=O)C[C@@H](C)C(=O)O)C(C)(C)[C@@H]5CC[C@]43C)[C@@H]12 |  | 43.8 µM | 0.12 µM | 365 | 
CCCC(=O)O[C@H]1CC[C@]2(C)[C@H]3CC[C@@H]4C5=CC(C)(C)CC[C@]5(C(=O)O)CC[C@@]4(C)[C@]3(C)CC[C@H]2C1(C)C | inactive | > 10 µM |  |  | 
CC(C)C(=O)O[C@H]1CC[C@]2(C)[C@H]3CC[C@@H]4C5=CC(C)(C)CC[C@]5(C(=O)O)CC[C@@]4(C)[C@]3(C)CC[C@H]2C1(C)C | inactive | > 10 µM |  |  | 
C=C(C)[C@@H]1CC[C@]2(C(=O)O)CC[C@]3(C)[C@H](CC[C@@H]4[C@@]5(C)CC[C@H](OC(=O)C6CC=CCC6C(=O)O)C(C)(C)[C@@H]5CC[C@]43C)[C@@H]12 (some centres not stated) | inactive | 41.1 µM |  |  | 
C=C(C)[C@@H]1CC[C@]2(C(=O)O)CC[C@]3(C)[C@H](CC[C@@H]4[C@@]5(C)CC[C@H](OC(=O)C6C7C=CC(C7)C6C(=O)O)C(C)(C)[C@@H]5CC[C@]43C)[C@@H]12 (some centres not stated) | inactive | 40.3 µM |  |  | 
C=C(C)[C@@H]1CC[C@]2(C(=O)O)CC[C@]3(C)[C@H](CC[C@@H]4[C@@]5(C)CC[C@H](OC(=O)C[C@@](C)(CC)C(=O)O)C(C)(C)[C@@H]5CC[C@]43C)[C@@H]12 |  |  |  |  | inhibition [5]: inactive
C=C(C)[C@@H]1CC[C@]2(C(=O)O)CC[C@]3(C)[C@H](CC[C@@H]4[C@@]5(C)CC[C@H](OC(=O)CC(C)(C)C(=O)O)C(C)(C)[C@@H]5CC[C@]43C)[C@@H]12 [BEVIRIMAT] |  | 42.8 µM | 0.0013 µM | 32900 | 
C=C(C)[C@@H]1CC[C@]2(C(=O)O)CC[C@]3(C)[C@H](CC[C@@H]4[C@@]5(C)CC[C@H](OC(=O)CCC(C)(C)C(=O)O)C(C)(C)[C@@H]5CC[C@]43C)[C@@H]12 |  | 41.8 µM | 0.048 µM | 870 | 
C=C(C)[C@@H]1CC[C@]2(C(=O)O)CC[C@]3(C)[C@H](CC[C@@H]4[C@@]5(C)CC[C@H](OC(=O)[C@@H]6CCCC[C@H]6C(=O)O)C(C)(C)[C@@H]5CC[C@]43C)[C@@H]12 |  | 40.9 µM | 17.3 µM | 2.4 | 
CC1(C)C=C2[C@H]3CC[C@@H]4[C@@]5(C)CC[C@H](OC(=O)C6CCCC6)C(C)(C)[C@@H]5CC[C@@]4(C)[C@]3(C)CC[C@@]2(C(=O)O)CC1 | inactive | > 10 µM |  |  | 
C=C(C)[C@@H]1CC[C@]2(C(=O)O)CC[C@]3(C)[C@H](CC[C@@H]4[C@@]5(C)CC[C@H](OC(=O)C[C@H](C)C(=O)O)C(C)(C)[C@@H]5CC[C@]43C)[C@@H]12 |  |  | 0.0087 µM | 3770 | Activity [6]: Active; Activity [7]: Active; Activity [8]: Active; Activity [9]: Active; Activity [10]: Active; Activity [11]: Active
CCC(C)C(=O)O[C@H]1CC[C@]2(C)[C@H]3CC[C@@H]4C5=CC(C)(C)CC[C@]5(C(=O)O)CC[C@@]4(C)[C@]3(C)CC[C@H]2C1(C)C (some centres not stated) | inactive | > 10 µM |  |  | 
